In PMC3996760 (Brain research, 2014):
“Also recorded” adds a separate entry of the source. Where two headings read alike, the source gives them in different places.

Legend:
α1β3γ2 GABAA receptors = α1β3γ2 GABAA receptors (Rattus norvegicus, UniProt P18508+P62813); type: cell-based; conditions: for in vitro efficacy: GABA EC3
[1] = Quantification in rat plasma and brain tissue; type: in vivo, Wistar rats; conditions: for brain estimated free concentration: total × free fraction
male Wistar rats [2] = experiment: Spontaneous locomotor activity test; type: in vivo; conditions: for SLA total distance: 30 min recording, mean ± SEM
male Wistar rats [3] = experiment: Elevated plus maze test; type: in vivo; conditions: for EPM % time on open arms / EPM number of closed arm entries: mean ± SEM
In short: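 Maze 50 cm high, closed arms lit at 10 lux red. Rat placed centrally facing an enclosed arm and video-tracked for 5 min. Arm entry scored at 80% body crossing. One-way ANOVA; ANCOVA for % open-arm time with closed-arm entries as covariate; n=7.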

male Wistar rats [4] = experiment: Open field test; type: in vivo; conditions: for OF total distance: 15 min; for OF total distance / OF % time in central zone: mean ± SEM; for OF % time in central zone: first 5 min
male Wistar rats [5] = experiment: Grip strength test; type: in vivo; conditions: for GS grip strength: mean ± SEM
In short: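 At 20 min post-dose, rats gripped a trapezoid wire grid on a grip-strength meter with their front paws and were lifted by the tail with increasing firmness until release. n=8 per group; one-way ANOVA.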

male Wistar rats [6] = experiment: Rotarod test; type: in vivo; conditions: for RR time on rotarod: max 120 s, mean ± SEM
male Wistar rats [7] = experiment: Morris water maze test; type: in vivo; conditions: acquisition, mean ± SEM
In short: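 Pool 200 cm diameter, 23 °C water, platform submerged 2 cm. Four trials per block, max 120 s each, 60 s intertrial interval, pseudorandom starts. Escape latency video-tracked and averaged per rat per day; n=7.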

male Wistar rats [8] = experiment: Peripheral nerve injury model; type: in vivo
[9] = ref Munro et al., 2008, cited from earlier work

Sequence of α1β3γ2 GABAA receptors (P62813 28-455): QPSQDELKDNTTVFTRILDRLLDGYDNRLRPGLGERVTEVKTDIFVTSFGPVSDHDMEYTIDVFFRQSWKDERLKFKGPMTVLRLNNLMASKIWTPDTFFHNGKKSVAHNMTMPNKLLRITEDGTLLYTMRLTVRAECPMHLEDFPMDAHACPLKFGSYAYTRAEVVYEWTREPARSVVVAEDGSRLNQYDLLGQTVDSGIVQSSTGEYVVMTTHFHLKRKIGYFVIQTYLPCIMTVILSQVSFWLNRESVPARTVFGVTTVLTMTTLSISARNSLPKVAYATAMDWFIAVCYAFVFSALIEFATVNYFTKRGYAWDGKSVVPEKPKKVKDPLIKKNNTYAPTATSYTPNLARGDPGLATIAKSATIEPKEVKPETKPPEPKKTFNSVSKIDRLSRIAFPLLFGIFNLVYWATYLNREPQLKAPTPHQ
Sequence of α1β3γ2 GABAA receptors (P18508 39-466): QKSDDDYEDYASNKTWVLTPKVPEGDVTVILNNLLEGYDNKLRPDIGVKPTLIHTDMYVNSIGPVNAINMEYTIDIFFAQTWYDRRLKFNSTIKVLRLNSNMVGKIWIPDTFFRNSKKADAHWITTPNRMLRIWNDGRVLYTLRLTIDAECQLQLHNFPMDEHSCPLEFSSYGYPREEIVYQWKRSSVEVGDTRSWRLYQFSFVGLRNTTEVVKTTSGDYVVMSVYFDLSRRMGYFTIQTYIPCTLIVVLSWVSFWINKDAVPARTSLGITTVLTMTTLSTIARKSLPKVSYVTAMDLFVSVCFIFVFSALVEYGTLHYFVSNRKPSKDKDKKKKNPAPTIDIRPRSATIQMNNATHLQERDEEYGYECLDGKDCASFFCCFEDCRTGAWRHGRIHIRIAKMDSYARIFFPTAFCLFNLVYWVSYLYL
Sequence of α1β3γ2 GABAA receptors (P63079 26-473 partner): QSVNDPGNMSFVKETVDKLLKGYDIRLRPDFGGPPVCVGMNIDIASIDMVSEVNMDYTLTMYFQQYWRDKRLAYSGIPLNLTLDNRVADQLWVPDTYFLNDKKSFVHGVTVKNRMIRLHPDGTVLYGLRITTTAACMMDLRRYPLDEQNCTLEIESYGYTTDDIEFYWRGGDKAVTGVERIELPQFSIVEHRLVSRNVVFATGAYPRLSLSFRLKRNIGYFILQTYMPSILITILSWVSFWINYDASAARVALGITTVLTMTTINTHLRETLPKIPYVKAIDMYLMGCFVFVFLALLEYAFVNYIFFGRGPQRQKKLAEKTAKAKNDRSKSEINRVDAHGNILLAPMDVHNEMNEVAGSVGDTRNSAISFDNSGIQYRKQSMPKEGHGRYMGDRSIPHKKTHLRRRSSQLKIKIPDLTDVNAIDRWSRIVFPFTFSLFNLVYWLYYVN

C[C@@H]1N=C(c2ccccc2F)c2cc(Br)ccc2NC1=O [SH-I-048A, (S)-7-bromo-5-(2-fluorophenyl)-3-methyl-1Hbenzo[e][1,4]diazepin-2(3H)-one]
in vitro efficacy (α1β3γ2 GABAA receptors; concentration 1 nM): 124%
in vitro efficacy (α1β3γ2 GABAA receptors; concentration 10 nM): 256%
approximated potentiation at estimated in vivo free brain concentration (α1β3γ2 GABAA receptors; free concentration 3.26 nM (0.5 mg/kg i.p., 20 min), linear interpolation): 157%
brain total concentration ([1]; 0.5 mg/kg i.p., 20 min): 231.12 ± 52.27 nmol/kg
brain estimated free concentration ([1]; 0.5 mg/kg i.p., 20 min): 3.26 nmol/kg
brain total concentration ([1]; 2 mg/kg i.p., 20 min): 750.59 ± 307.14 nmol/kg
brain estimated free concentration ([1]; 2 mg/kg i.p., 20 min): 10.60 nmol/kg
brain total concentration ([1]; 2 mg/kg i.p., 60 min): 739.37 ± 182.94 nmol/kg
brain estimated free concentration ([1]; 2 mg/kg i.p., 60 min): 10.45 nmol/kg
brain total concentration ([1]; 10 mg/kg i.p., 20 min): 2096.33 ± 858.32 nmol/kg
brain estimated free concentration ([1]; 10 mg/kg i.p., 20 min): 29.62 nmol/kg
brain total concentration ([1]; 10 mg/kg i.p., 60 min): 1035.23 ± 421.19 nmol/kg
brain estimated free concentration ([1]; 10 mg/kg i.p., 60 min): 14.63 nmol/kg
SLA total distance (male Wistar rats [2]; 10 mg/kg i.p.): 6.42 ± 2.26 m
influence on total distance traveled during 30 min (male Wistar rats [2]; 2, 5 and 10 mg/kg, one-way ANOVA p=0.061): did not reach statistical significance
distance traveled in second 5-min bin (5–10 min) vs solvent (male Wistar rats [2]; 5 and 10 mg/kg, p=0.017 and p=0.008): traveled shorter distances than the solvent-treated animals
EPM % time on open arms (male Wistar rats [3]; 10 mg/kg i.p.): 67.43 ± 12.34 %
EPM number of closed arm entries (male Wistar rats [3]; 10 mg/kg i.p.): 4.00 ± 1.23
influence on EPM parameters, preliminary study (male Wistar rats [3]; 0.5 and 2 mg/kg, data not shown): devoid of any influences
effect of treatment on number of closed arm entries (male Wistar rats [3]; 2, 5 and 10 mg/kg, one-way ANOVA p=0.072): no significant effect
effect of treatment on percentage of time spent on open arms (male Wistar rats [3]; 2, 5 and 10 mg/kg, one-way ANOVA p=0.095): not significant
OF total distance (male Wistar rats [4]; 10 mg/kg i.p.): 15.39 ± 5.35 m
OF % time in central zone (male Wistar rats [4]; 10 mg/kg i.p.): 30.01 ± 15.49%
effect on total distance traveled in open field vs solvent (male Wistar rats [4]; 10 mg/kg only, Dunnett p<0.001): significantly decreased
effect on percent of time spent in the central zone (male Wistar rats [4]; 0.2, 0.5, 2 and 10 mg/kg, p=0.669): not significantly affected
GS grip strength (male Wistar rats [5]; 10 mg/kg i.p.): 2588.83 ± 169.52 g/kg
effect on grip strength vs solvent (male Wistar rats [5]; 2, 5 and 10 mg/kg, p=0.002, p<0.001, p=0.002): significant muscle relaxation
RR time on rotarod (male Wistar rats [6]; 10 mg/kg i.p.): 0.25 ± 0.16 s
MWM latency Day 1 (male Wistar rats [7]; 10 mg/kg i.p. daily): 102.11 ± 9.11 s
MWM latency Day 2 (male Wistar rats [7]; 10 mg/kg i.p. daily): 88.52 ± 9.40 s
MWM latency Day 3 (male Wistar rats [7]; 10 mg/kg i.p. daily): 62.98 ± 14.13 s
MWM latency Day 4 (male Wistar rats [7]; 10 mg/kg i.p. daily): 53.39 ± 14.74 s
MWM latency Day 5 (male Wistar rats [7]; 10 mg/kg i.p. daily): 42.65 ± 13.99 s
effect of Treatment on paw withdrawal threshold 48 h after surgery (male Wistar rats [8]; 10 mg/kg, one to three doses, p=0.157): no significant effect
paw withdrawal threshold 24 h after injury vs solvent (male Wistar rats [8]; three doses of 10 mg/kg (0, 12, 23 h), p=0.015): significantly higher paw withdrawal threshold; also recorded: reversed mechanical hyperalgesia

Cc1ccc(-c2nc3ccc(C)cn3c2CC(=O)N(C)C)cc1 [zolpidem]
activity in chronic constriction injury model [9]: completely inactive

CN1C(=O)CN=C(c2ccccc2)c2cc(Cl)ccc21 [diazepam, reference compound]
SLA total distance (male Wistar rats [2]; 2 mg/kg i.p.): 7.17 ± 1.13 m
EPM % time on open arms (male Wistar rats [3]; 2 mg/kg i.p.): 76.67 ± 6.67 %
EPM number of closed arm entries (male Wistar rats [3]; 2 mg/kg i.p.): 4.09 ± 0.77
OF total distance (male Wistar rats [4]; 2 mg/kg i.p.): 24.50 ± 5.34 m
OF % time in central zone (male Wistar rats [4]; 2 mg/kg i.p.): 3.09 ± 1.15%
GS grip strength (male Wistar rats [5]; 2 mg/kg i.p.): 1722.50 ± 197.65 g/kg
RR time on rotarod (male Wistar rats [6]; 2 mg/kg i.p.): 41.70 ± 9.79 s
MWM latency Day 1 (male Wistar rats [7]; 2 mg/kg i.p. daily): 103.45 ± 10.64 s
MWM latency Day 2 (male Wistar rats [7]; 2 mg/kg i.p. daily): 92.82 ± 6.40 s
MWM latency Day 3 (male Wistar rats [7]; 2 mg/kg i.p. daily): 77.83 ± 15.52 s
MWM latency Day 4 (male Wistar rats [7]; 2 mg/kg i.p. daily): 59.02 ± 9.78 s
MWM latency Day 5 (male Wistar rats [7]; 2 mg/kg i.p. daily): 56.40 ± 10.20 s
effect on hind paw hypersensitivity ([9]; highest dose tested (10 mg/kg)): able to attenuate hind paw hypersensitivity

CC(C)(C)OC(=O)c1cc2c(cn1)[nH]c1ccccc12 [β-CCt, t-butyl-β-carboline-3-carboxylate]
effect of adding β-CCt on latency to fall from the revolving rod (male Wistar rats [6]; β-CCt 30 mg/kg added to 10 and 25 mg/kg SH-I-048A, 0.5, 1 and 1.5 h): increased latency to fall
